The text below walks through data of ChEMBL document CHEMBL1153380, “Discovery of potent and orally active 3-alkoxy-5-phenoxy-N-thiazolyl benzamides as novel allosteric glucokinase activators” (Bioorg Med Chem, 2009).

Structures are written as SMILES. The source made the active and inactive calls. No cut-off for these calls is given here.

Data set [1] deals with T1, Hexokinase-4 (Homo sapiens, UniProt P35557).
T1 sequence (P35557 whole entry): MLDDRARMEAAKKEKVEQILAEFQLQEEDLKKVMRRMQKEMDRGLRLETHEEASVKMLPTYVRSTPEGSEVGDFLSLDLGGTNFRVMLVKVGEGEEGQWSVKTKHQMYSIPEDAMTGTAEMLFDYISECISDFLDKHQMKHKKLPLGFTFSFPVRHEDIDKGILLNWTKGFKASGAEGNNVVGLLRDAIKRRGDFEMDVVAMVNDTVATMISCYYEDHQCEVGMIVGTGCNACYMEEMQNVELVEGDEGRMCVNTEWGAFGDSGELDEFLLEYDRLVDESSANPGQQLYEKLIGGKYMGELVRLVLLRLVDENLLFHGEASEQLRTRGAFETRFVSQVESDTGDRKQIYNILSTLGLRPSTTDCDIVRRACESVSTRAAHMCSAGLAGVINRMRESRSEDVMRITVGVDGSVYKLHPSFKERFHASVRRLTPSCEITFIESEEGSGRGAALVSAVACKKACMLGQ
Put plainly: Activation of flag-tagged human recombinant liver glucokinase expressed in Escherichia coli by glucose-6-phosphate dehydrogenase coupled continuous spectrophotometric assay in presence of 10 mM glucose.

The target of data set [2] is T1, Hexokinase-4. Put plainly: Activation of flag-tagged human recombinant liver glucokinase expressed in Escherichia coli by glucose-6-phosphate dehydrogenase coupled continuous spectrophotometric assay in presence of 2.5 mM glucose.
Data set [3] in a line: Volume of distribution at steady state in Sprague-Dawley rat at 1 mg/kg, iv. Format: ADME, organism-based. More on the design: dose 1 mg/kg, route intravenous. The conditions noted are these: in vivo, read-out: Vdss.
The subject of the next data set is Mus musculus. Put plainly: Glucose lowering effect in normal-fed ICR mouse assessed as decrease in plasma glucose AUC level at 30 mg/kg, po. It is filed as functional, organism-based. Details: dose 30 mg/kg. In outline:
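Mice given a single oral dose in 0.5% methylcellulose vehicle. Blood glucose measured just before dosing and at 0.5, 1, 1.5, 2, 3 and 4 h after dosing.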

A short description of data set [4]: Tmax in Sprague-Dawley rat at 3 mg/kg, po. Format: ADME, organism-based. More on the design: dose 3 mg/kg, route oral. To be noted: in vivo.
Data set [5] can be described thus: AUC (0 to infinity) in Sprague-Dawley rat at 3 mg/kg, po. It is filed as ADME, organism-based. Details: time infinity, dose 3 mg/kg, route oral. The conditions noted are these: plasma.
Data set [6] is described as follows: Half life in Sprague-Dawley rat at 1 mg/kg, iv. It is filed as ADME, organism-based. Details: dose 1 mg/kg, route intravenous. The conditions noted are these: in vivo.
Data set [7] is described as follows: Oral bioavailability in Sprague-Dawley rat at 3 mg/kg. Format: ADME, organism-based. To be noted: in vivo.
Another data set concerns Rattus norvegicus. The experiment in a line: Glucose lowering effect in overnight-fasted po dosed Wistar rat assessed as decrease in glucose AUC level administered 30 mins before oral glucose challenge by OGTT. Format: functional, organism-based. In outline:
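Rats dosed orally in 0.5% methylcellulose vehicle, then given an oral glucose challenge (2 g/kg) 30 min later. Plasma glucose measured just before and after the challenge. Glucose AUC used as read-out.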

Data set [8] is described as follows: Total clearance in Sprague-Dawley rat at 1 mg/kg, iv. More on the design: dose 1 mg/kg, route intravenous. The conditions noted are these: in vivo. It is filed as ADME, organism-based.
A short description of data set [9]: AUC (0 to infinity) in Sprague-Dawley rat at 1 mg/kg, iv. Format: ADME, organism-based. Details: time infinity, dose 1 mg/kg, route intravenous. The conditions noted are these: plasma.
Data set [10] is described as follows: Cmax in Sprague-Dawley rat at 3 mg/kg, po. More on the design: dose 3 mg/kg, route oral. To be noted: in vivo. Format: ADME, organism-based.

In the case of `Cc1csc(NC(=O)c2cccc(Oc3ccccc3F)c2)n1`, the values for the EC50 at Hexokinase-4 [1] and on Hexokinase-4 [2] were 0.45 µM and 2.4 µM, respectively.

`Cc1csc(NC(=O)c2cc(Oc3ccccc3S(C)(=O)=O)ccc2OC(C)C)n1`: the EC50 on Hexokinase-4 [1] and at Hexokinase-4 [2] was greater than 30 µM each time.

Turning to `Cc1csc(NC(=O)c2cc(Oc3ccccc3)cc(Oc3cccc(S(C)(=O)=O)c3)c2)n1`, the figures for the EC50 at Hexokinase-4 [1] and on Hexokinase-4 [2] were 0.94 µM and 1.1 µM, respectively.

Regarding `Cc1cccc(Oc2cccc(C(=O)Nc3nc(C)cs3)c2)c1`, the EC50 came out at 2.3 µM at Hexokinase-4 [1] and 8.2 µM on Hexokinase-4 [2].

Consider `COc1ccccc1Oc1cccc(C(=O)Nc2nc(C)cs2)c1`, for which the half-maximal effective concentration (EC50) came out at 0.49 µM on Hexokinase-4 [1] and 2.2 µM at Hexokinase-4 [2].

Consider `Cc1csc(NC(=O)c2cc(Oc3ccccc3S(C)(=O)=O)ccc2Oc2ccccc2)n1`, for which the EC50 at Hexokinase-4 [1] and at Hexokinase-4 [2] was greater than 30 µM in each case.

In the case of `Cc1csc(NC(=O)c2cc(Oc3ccccc3)cc(Oc3ccc(S(C)(=O)=O)cc3)c2)n1`, the EC50 was found to be 0.35 µM on Hexokinase-4 [1] and 0.42 µM at Hexokinase-4 [2].

For the molecule `Cc1csc(NC(=O)c2cccc(Oc3ccccc3S(C)(=O)=O)c2)n1`, the figures for the EC50 on Hexokinase-4 [1] and at Hexokinase-4 [2] were 1.1 µM and 5.5 µM, respectively.

With `Cc1ccc(Oc2cccc(C(=O)Nc3nc(C)cs3)c2)cc1`, the EC50 at Hexokinase-4 [1] is 6.4 µM; on Hexokinase-4 [2], 5.9 µM.

Consider `CCOc1ccccc1Oc1cccc(C(=O)Nc2nc(C)cs2)c1`, for which the EC50 at Hexokinase-4 [1] is 1.9 µM; on Hexokinase-4 [2] it was 5.4 µM.

`CCOc1cc(Oc2ccccc2S(C)(=O)=O)cc(C(=O)Nc2nc(C)cs2)c1`: the EC50 at Hexokinase-4 [1] stood at 2.1 µM; at Hexokinase-4 [2], 2.4 µM.

For the molecule `Cc1csc(NC(=O)c2cc(Oc3ccc(S(C)(=O)=O)cc3)cc(OC(C)C)c2)n1`, the Vd in data set [3] was found to be 0.4 L/kg. Besides, the outcome in the data set on Mus musculus was Active. Besides, the Tmax in data set [4] stood at 1 h. The total exposure AUC(0-inf) in data set [5] is 12 µM·h; in [9], 9.7 µM·h. Moreover, the half-life in data set [6] was 1.1 h. In [7], this molecule gave a bioavailability of 40%. Further, the half-maximal effective concentration (EC50) on Hexokinase-4 [1] turned out to be 0.13 µM; at Hexokinase-4 [2], 0.33 µM. The Activity result in the data set on Rattus norvegicus is “Dose-dependent effect”. For the same molecule, the clearance in data set [8] worked out at 0.246 L/h/kg. Further, the Cmax in data set [10] stood at 2.9 µM.

For `Cc1csc(NC(=O)c2cccc(Oc3ccccc3)c2)n1`, the concentration giving a half-maximal response (EC50) stood at 0.8 µM on Hexokinase-4 [1] and 19 µM on Hexokinase-4 [2].

Regarding `COc1cc(Oc2ccccc2S(C)(=O)=O)cc(C(=O)Nc2nc(C)cs2)c1`, the EC50 at Hexokinase-4 [1] was 1.9 µM; at Hexokinase-4 [2] it was 11 µM.

On to `Cc1csc(NC(=O)c2cc(Oc3ccccc3)cc(Oc3ccccc3S(C)(=O)=O)c2)n1`, for which the concentration for a half-maximal effect (EC50) turned out to be 0.61 µM at Hexokinase-4 [1] and 1.1 µM on Hexokinase-4 [2].

For the molecule `Cc1csc(NC(=O)c2cccc(Oc3ccccc3C)c2)n1`, the half-maximal effective concentration (EC50) is 0.82 µM on Hexokinase-4 [1] and 3.2 µM on Hexokinase-4 [2].

`Cc1csc(NC(=O)c2cccc(Oc3ccc(F)cc3)c2)n1`: the results for the half-maximal effective concentration (EC50) at Hexokinase-4 [1] and at Hexokinase-4 [2] were 4.2 µM and 21 µM, respectively.

`Cc1csc(NC(=O)c2cc(Oc3ccccc3S(C)(=O)=O)cc(OC(C)C)c2)n1`: the figures for the EC50 on Hexokinase-4 [1] and at Hexokinase-4 [2] were 0.44 µM and 2.1 µM, respectively.

As to `Cc1csc(NC(=O)c2cccc(Oc3cccc(F)c3)c2)n1`, the half-maximal effective concentration (EC50) worked out at 2.2 µM on Hexokinase-4 [1] and 6.3 µM on Hexokinase-4 [2].

With `Cc1csc(NC(=O)c2cc(Oc3cccc(S(C)(=O)=O)c3)cc(OC(C)C)c2)n1`, the figures for the EC50 at Hexokinase-4 [1] and on Hexokinase-4 [2] were 0.09 µM and 1.1 µM, respectively.

Regarding `Cc1csc(NC(=O)c2cccc(Oc3ccc(S(C)(=O)=O)cc3)c2)n1`, the results for the concentration for a half-maximal effect (EC50) on Hexokinase-4 [1] and on Hexokinase-4 [2] were 3.4 µM and 29 µM, respectively.

Regarding `Cc1csc(NC(=O)c2cccc(Oc3cccc(S(C)(=O)=O)c3)c2)n1`, the EC50 on Hexokinase-4 [1] amounted to 1.1 µM; at Hexokinase-4 [2], 18 µM.
